Data as given in ChEMBL document CHEMBL1152741, “Discovery, design, and synthesis of anti-metastatic lead phenylmethylene hydantoins inspired by marine natural products” (Bioorg Med Chem, 2009).
The source made the active and inactive calls. The calls are words filed in the database; no cut-off is given here.

Tests used:
PC-3M [1] = assay: Antiinvasive activity in human PC3M cells expressing CTR assessed as change in core spheroid at => 100 uM after 48 hrs by spheroid disaggregation assay; type: functional, cell-based
[2] = Antimetastatic activity against human PC3M cells expressing CTR assessed as reduction in migration area at 200 uM after 48 hrs by spheroid disaggregation assay; type: functional, PC-3M
How it was run: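 PC-3M-CT+ cells (which secrete calcitonin and carry CTR) are formed into spheroids from 5 × 10^4/mL cells in serum-free RPMI 1640. Plates are rocked 2 days at 37°C, giving spheroids of 150–300 μm. Single spheroids are placed on ECM-coated wells in serum-free medium, with t = 0 set at 1 h. They are photographed, kept 48 h at 37°C, then fixed and Diff-Quik stained. Radial migration distance is measured by micrometer after subtracting the initial diameter. Compounds are tested at 200 μM.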

[3] = Antiinvasive activity in human PC3M cells expressing CTR assessed as inhibition of calcitonin-induced cell migration after 24 hrs by spheroid disaggregation assay; type: functional, cell-based; settings: PC-3M
PC-3M [4] = assay: Cytotoxicity against human PC3M cells assessed as cell viability up to 50 uM by MTT assay; type: functional, cell-based

For `N#Cc1cccc(/C=C2\NC(=O)NC2=O)c1`, the Activity (PC-3M [1]) was “inactive” and the Activity [2] was 195 um.

For `O=C1NC(=O)/C(=C/c2ccccc2-c2cccs2)N1`, the Activity (PC-3M [1]) was “inactive” and the Activity [2] was 50 um.

For `Cc1ccc(/C=C2\NC(=O)NC2=O)c(F)c1F`, the Activity (PC-3M [1]) was “inactive” and the Activity [2] was 175 um.

With `CCSc1ccc(/C=C2\NC(=O)NC2=O)cc1` the EC50 [3] was 30 µM, the Activity (PC-3M [1]) was “inactive” and the Activity [2] was 15.5 um.

In the case of `O=C1NC(=O)/C(=C/c2ccc(O)cc2)N1` [4-HYDROXYPHENYLMETHYLENE HYDANTOIN], the Activity (PC-3M [4]) is reported as “inactive”, the EC50 [3] is reported as 150 µM and the Activity (PC-3M [1]) is reported as “inactive”.

With `O=C1NC(=O)/C(=C/c2cccc(-c3ccccc3)c2)N1` the Activity (PC-3M [1]) was “inactive” and the Activity [2] was 76 um.

In the case of `O=C1NC(=O)/C(=C/c2ccc(-c3cccs3)cc2)N1`, the Activity (PC-3M [1]) is reported as “inactive” and the Activity [2] is reported as 39 um.

With `O=C1NC(=O)/C(=C/c2ccccc2-c2ccccc2)N1` the Activity (PC-3M [1]) was “inactive” and the Activity [2] was 56 um.
